Results collected from several papers.
Protocols differ between the studies behind these lines.
Sample: plasma

O=C(Nc1cccnn1)N1CCN([C@@H]2CCOc3cc(C(F)(F)F)ccc32)CC1
bioavailability (male Sprague-Dawley rat; oral, 0.3 mg/kg): 41%

CS(=O)(=O)Nc1ccc(-c2ccnc(Nc3ccc(-n4ccnn4)cc3)n2)cc1
bioavailability (Sprague-Dawley rat; oral, 2 mg/kg): 5%

COc1ncccc1-c1cnn2ccc(N3CCN(C(=O)OC(C)C)CC3)nc12
bioavailability (rat; oral, 10 mg/kg): 50%

Cc1cnc(N2CC3(CCOCC3)C2)c(C(=O)Nc2ccc(C(=O)N3CCc4cc(C(=O)Nc5c(C)cccc5F)sc4-c4ccccc43)cc2)c1
bioavailability (rat; inhaled, 2.7 mg/kg, single dose): < 3%

CN(C)C(=O)Oc1cc(OC(=O)N(C)C)cc(-c2cc3ccc(O)cc3o2)c1
bioavailability (male rat; oral, 5 mg/kg): 3.01%

O=C([O-])C(=O)[O-].[NH-][C@@H]1CCCC[C@H]1[NH-].[Pt+4] (relative stereo)
bioavailability (rat; intravenous, 5 mg/kg): 100%

Cl.Cl.O=C(CCN1CCCCC1)c1ccc(-c2ccc(C(=O)CCN3CCCCC3)cc2)cc1
bioavailability (Sprague-Dawley rat; oral, 100 mg/kg): 24.2%

C#Cc1ccc2c(c1)C(c1ccccn1)=NCc1c(-c3cnco3)ncn1-2
bioavailability (male Sprague-Dawley rat; intraperitoneal, 10 mg/kg): 69%

[2H]C([2H])(c1cc(F)c(F)cc1F)n1c(=O)n(Cc2ncn(C)n2)c(=O)[nH]/c1=N\c1cc2cn(C)nc2cc1Cl
bioavailability (male Sprague-Dawley rat; oral, 25 mg/kg): 117%

N=c1c2c(-c3ccccc3)c(-c3ccccc3)n(Cc3ccccc3)c2ncn1[C@H]1CC[C@H](O)CC1
bioavailability (male Sprague-Dawley rat; oral, 2 mg/kg, single dose): > 80%

CCC[C@@](N)(CO)CCc1ccc(OCCCCCC(C)C)cc1
bioavailability (rat; oral, 30 mg/kg): 35%

Cn1cnc(Cn2c(=O)[nH]/c(=N\c3cc4cn(C)nc4cc3Cl)n(Cc3cc(F)c(F)cc3F)c2=O)n1
bioavailability (male Sprague-Dawley rat; oral, 25 mg/kg): 129%

Cc1ncc(C)n2nc(/C=C/c3nc(N4CCCC4)cc(N4CCOCC4)n3)nc12
bioavailability (male Sprague-Dawley rat; oral, 0.3 mg/kg): 33%
